Source: ChEMBL document CHEMBL4270616, “Asymmetrical meta-methoxylated diarylpentanoids: Rational design, synthesis and anti-cancer evaluation in-vitro” (Eur J Med Chem, 2018)

Assays:
Format in all cases: functional
SW-620 [1] = assay: Induction of apoptosis in human SW620 cells assessed as early apoptotic cells at 2.5 uM after 24 hrs by Annexin V-FITC/propidium iodide staining based flow cytometry (reference value: 2.35%)
SW-620 [2] = assay: Induction of apoptosis in human SW620 cells assessed as late apoptotic cells at 1.25 uM after 48 hrs by Annexin V-FITC/propidium iodide staining based flow cytometry (reference value: 0.2%)
SW-620 [3] = assay: Induction of apoptosis in human SW620 cells assessed as early apoptotic cells at 2.5 uM after 48 hrs by Annexin V-FITC/propidium iodide staining based flow cytometry (reference value: 2.75%)
SW-620 [4] = assay: Induction of apoptosis in human SW620 cells assessed as late apoptotic cells at 2.5 uM after 48 hrs by Annexin V-FITC/propidium iodide staining based flow cytometry (reference value: 0.2%)
SW-620 [5] = assay: Anticlonogenic activity against human SW620 cells assessed as colony formation at 0.3125 uM after 10 days by crystal violet staining based imaging analysis (reference value: 100%)
How it was run: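 SW620 cells seeded at 1000 cells/well in DMEM, left overnight at 37°C, 5% CO2, then exposed to compound for ten days with drug-containing medium renewed every three days. Cells were PBS-washed, fixed in 4% paraformaldehyde for 15 min, stained with 0.5% (w/v) crystal violet for 10 min, air-dried, photographed, and colonies quantified by image analysis.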

SW-620 [6] = assay: Induction of apoptosis in human SW620 cells assessed as late apoptotic cells at 10 uM after 72 hrs by Annexin V-FITC/propidium iodide staining based flow cytometry (reference value: 0.29%)
SW-620 [7] = assay: Induction of apoptosis in human SW620 cells assessed as necrotic cells at 10 uM after 72 hrs by Annexin V-FITC/propidium iodide staining based flow cytometry (reference value: 0.27%)
SW-620 [8] = assay: Induction of apoptosis in human SW620 cells assessed as necrotic cells at 10 uM after 48 hrs by Annexin V-FITC/propidium iodide staining based flow cytometry (reference value: 0.23%)
SW-620 [9] = assay: Induction of apoptosis in human SW620 cells assessed as necrotic cells at 2.5 uM after 24 hrs by Annexin V-FITC/propidium iodide staining based flow cytometry (reference value: 0.15%)
A549 = assay: Cytotoxicity against human A549 cells assessed as inhibition of cell proliferation at 20 uM after 72 hrs by MTT assay relative to control; settings: A549, 72 h
How it was run: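 Single-concentration screen at 20 μM with 72 h exposure in DMEM with 10% FBS, final DMSO 0.1%. Read-out was MTT (5 mg/mL, 4 h, 37°C), DMSO solubilisation and absorbance at 570 nm, expressed as percent inhibition. Lines reaching a threshold percentage went on to IC50 determination.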

SW-620 [10] = assay: Induction of apoptosis in human SW620 cells assessed as early apoptotic cells at 2.5 uM after 72 hrs by Annexin V-FITC/propidium iodide staining based flow cytometry (reference value: 2.1%)

COc1ccc(/C=C2\CCC/C(=C\c3cc(OC)c(OC)c(OC)c3)C2=O)cc1OC
Activity (SW-620 [1]): 12.47%
Activity (SW-620 [2]): 0.37%
Activity (SW-620 [3]): 12.28%
Activity (SW-620 [4]): 6.7%
Activity (SW-620 [5]): 93.6%
Activity (SW-620 [6]): 94.51%
Activity (SW-620 [7]): 0.24%
Activity (SW-620 [8]): 1.3%
Activity (SW-620 [9]): 0.27%
inhibition at 20 µM (A549): > 50%
Activity (SW-620 [10]): 14.37%

COc1ccc(/C=C2\CCC/C(=C\c3cccc(O)c3)C2=O)cc1OC
Activity (SW-620 [1]): 5.46%
Activity (SW-620 [2]): 0.92%
Activity (SW-620 [3]): 4.43%
Activity (SW-620 [4]): 3.83%
Activity (SW-620 [5]): 97.9%
Activity (SW-620 [6]): 95.18%
Activity (SW-620 [7]): 0.22%
Activity (SW-620 [8]): 1.06%
Activity (SW-620 [9]): 0.2%
inhibition at 20 µM (A549): > 50%
Activity (SW-620 [10]): 4.52%
